Values belong to the compound of their own block, whether it stands above or below them.
Tests used:
Mus musculus [1] = experiment: Effect on locomotor activity in Swiss Albino mouse assessed as number of crossings in 30 mins at 1 mg/kg administered 30 mins before the test; format: functional
In short: (§1)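 Male Albino Swiss mice given compound ip (1% Tween 80, 10 ml/kg) 30 min before placement singly in plastic cages in a multichannel photobeam activity monitor; ambulation crossings counted over the first 6 min and over a 30 min session. n = 9-10 per group; ANOVA then Dunnett's test.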

Mus musculus [2] = experiment: Anxiolytic activity in Swiss Albino mouse assessed as number of punished crossings for 60 secs at 2.5 mg/kg administered 30 mins before the test by four-plate test; format: functional
In short: (§2)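 Male Albino Swiss mice (24–28 g), compound suspended in 1% aqueous Tween 80, given ip (10 ml/kg). Mouse placed in box with four metal floor plates, 15 s exploration, then floor electrified (120 V, 0.5 s) at each plate-to-plate crossing, no new shock for 3 s. Punished crossings counted over 60 s. n = 9-10/group; one-way ANOVA then Dunnett's test.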

Mus musculus [3] = experiment: Anxiolytic activity in Swiss Albino mouse assessed as number of punished crossings for 60 secs at 5 mg/kg administered 30 mins before the test by four-plate test; format: functional
In short: (§3)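 Male Albino Swiss mice dosed ip (1% aqueous Tween 80, 10 ml/kg) 30 min beforehand. Opaque box floored with four metal plates; 15 s free exploration, then each plate-to-plate crossing triggers a 0.5 s, 120 V floor shock, with no new shock for 3 s if running continues. Punished crossings counted over 60 s; n = 9-10, ANOVA plus Dunnett's test.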

Mus musculus [4] = experiment: Anxiolytic activity in Swiss Albino mouse assessed as number of punished crossings for 60 secs at 1.25 mg/kg administered 30 mins before the test by four-plate test; format: functional; in short: as §2
Mus musculus [5] = experiment: Antidepressant activity in Swiss Albino mouse assessed as immobility time during final 4 mins of 6 mins session at 5 mg/kg administered 30 mins before the test by forced-swimming test; format: functional
In short: (§4)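 Male Albino Swiss mice (24–28 g), compound given ip in 1% aqueous Tween 80 (10 ml/kg), 30 min before test. Mouse placed singly in glass cylinder (25 cm high, 10 cm diameter) holding 6 cm water at 23–25 °C for 6 min; immobility (floating, only small head-keeping movements) timed over last 4 min. n = 9-10 per group; one-way ANOVA then Dunnett's test.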

[6] = Displacement of [3H]prazosin from adrenergic alpha1 receptor in rat cortical membranes; format: cell membranes, Membrane
In short: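 Rat cortical membranes with [3H]-prazosin; phentolamine defines nonspecific binding. 7–9 drug concentrations in triplicate, at least three separate experiments; stopped by GF/B filtration with three ice-cold buffer washes, bound radioactivity by liquid scintillation counting; Ki from non-linear regression and Cheng-Prusoff equation.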

[7] = biological target: 5-hydroxytryptamine receptor 7 (Homo sapiens, UniProt P34969); experiment: Displacement of [3H]5-CT from human 5HT7 expressed in HEK293 cells; format: cell-based
In short: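 HEK293 cells stably transfected with human 5-HT7(b) cDNA; membranes (10 µg protein) incubated 1 h at 37 °C in 50 mM Tris-HCl pH 7.4 with 4 mM MgCl2, 0.1 mM pargyline, 0.1% ascorbic acid, 0.5 nM [3H]-5-CT and 7–9 test concentrations in triplicate; 10 µM 5-HT defines nonspecific binding. GF/B filtration, scintillation counting; Ki via Cheng-Prusoff from ≥3 experiments.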

Mus musculus [8] = experiment: Antidepressant activity in Swiss Albino mouse assessed as immobility time during final 4 mins of 6 mins session at 1.25 mg/kg administered 30 mins before the test by forced-swimming test; format: functional; in short: as §4
Mus musculus [9] = experiment: Antidepressant activity in Swiss Albino mouse assessed as immobility time during final 4 mins of 6 mins session at 2.5 mg/kg administered 30 mins before the test by forced-swimming test; format: functional; in short: as §4
Mus musculus [10] = experiment: Effect on locomotor activity in Swiss Albino mouse assessed as number of crossings in 6 mins at 0.3 mg/kg administered 30 mins before the test; format: functional; in short: as §1
Mus musculus [11] = experiment: Effect on locomotor activity in Swiss Albino mouse assessed as number of crossings in 30 mins at 0.3 mg/kg administered 30 mins before the test; format: functional; in short: as §1
Mus musculus [12] = experiment: Effect on locomotor activity in Swiss Albino mouse assessed as number of crossings in 6 mins at 1 mg/kg administered 30 mins before the test; format: functional; in short: as §1
Rattus norvegicus [13] = experiment: Effect on lower lip retraction in Wistar rat at 0.1 mg/kg; format: functional
In short: (§5)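 Male Wistar rats (290–310 g) dosed ip in 1% Tween 80 (2 ml/kg), caged singly; lower lip retraction scored 15, 30 and 45 min after dosing as 0 (incisors not visible), 0.5 (partly) or 1 (completely visible), totals up to 3 per rat. n = 6 per group; one-way ANOVA followed by Dunnett's test.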

Rattus norvegicus [14] = experiment: Effect on lower lip retraction in Wistar rat at 0.3 mg/kg; format: functional; in short: as §5
Rattus norvegicus [15] = experiment: Effect on lower lip retraction in Wistar rat at 1 mg/kg; format: functional; in short: as §5
Rattus norvegicus [16] = experiment: Effect on 8-OH-DPAT-induced lower lip retraction in Wistar rat at 0.1 mg/kg; format: functional
Mus musculus [17] = experiment: Anxiolytic activity in Swiss Albino mouse assessed as number of punished crossings for 60 secs at 0.3 mg/kg administered 30 mins before the test by four-plate test; format: functional; in short: as §3
Mus musculus [18] = experiment: Anxiolytic activity in Swiss Albino mouse assessed as number of punished crossings for 60 secs at 1 mg/kg administered 30 mins before the test by four-plate test; format: functional; in short: as §3
[19] = biological target: T1, 5-hydroxytryptamine receptor 1A (Rattus norvegicus, UniProt P19327); experiment: Displacement of [3H]8-OH-DPAT from 5HT1A in rat hippocampal membranes; format: cell membranes, Hippocampus, Membrane
T1 sequence (P19327 whole entry): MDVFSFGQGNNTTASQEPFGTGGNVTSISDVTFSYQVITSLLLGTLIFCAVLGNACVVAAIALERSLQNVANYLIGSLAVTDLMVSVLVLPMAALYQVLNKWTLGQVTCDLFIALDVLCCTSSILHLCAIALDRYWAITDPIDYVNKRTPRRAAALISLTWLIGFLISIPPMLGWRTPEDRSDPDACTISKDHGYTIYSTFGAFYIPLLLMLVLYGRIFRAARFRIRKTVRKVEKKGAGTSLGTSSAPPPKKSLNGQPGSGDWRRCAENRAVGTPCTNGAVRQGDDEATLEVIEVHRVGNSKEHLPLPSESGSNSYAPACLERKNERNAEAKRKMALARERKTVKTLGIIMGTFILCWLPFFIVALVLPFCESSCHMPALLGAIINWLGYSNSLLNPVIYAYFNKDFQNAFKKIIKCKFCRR
In short: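 Rat hippocampal membranes, [3H]-8-OH-DPAT as radioligand, 5-HT defining nonspecific binding. 7–9 drug concentrations run in triplicate, at least three separate experiments. Filtration through GF/B filters with three ice-cold buffer washes, scintillation counting. Ki from non-linear regression of binding isotherms via Cheng-Prusoff equation.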

D(2) dopamine receptor = D(2) dopamine receptor (Rattus norvegicus, UniProt P61169); experiment: Displacement of [3H]spiperone from dopamine D2 receptor in rat striatal membranes; format: cell membranes, Membrane
In short: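 Competition binding on rat striatal membranes using [3H]-spiperone, butaclamol for nonspecific binding; filtration through GF/B filters and scintillation counting. Run at two compound concentrations, each in triplicate, and affinity expressed as estimated Ki.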

Mus musculus [20] = experiment: Antidepressant activity in Swiss Albino mouse assessed as immobility time during final 4 mins of 6 mins session at 0.1 mg/kg administered 30 mins before the test by forced-swimming test; format: functional; in short: as §4
Mus musculus [21] = experiment: Antidepressant activity in Swiss Albino mouse assessed as immobility time during final 4 mins of 6 mins session at 0.3 mg/kg administered 30 mins before the test by forced-swimming test; format: functional; in short: as §4
Mus musculus [22] = experiment: Antidepressant activity in Swiss Albino mouse assessed as immobility time during final 4 mins of 6 mins session at 1 mg/kg administered 30 mins before the test by forced-swimming test; format: functional; in short: as §4
Mus musculus [23] = species: Mus musculus; conditions: Swiss Albino, 5 mg/kg
Mus musculus [24] = species: Mus musculus; conditions: Swiss Albino, 2.5 mg/kg
Mus musculus [25] = species: Mus musculus; conditions: Swiss Albino, 5 mg/kg; remark: listed apart in the source
Mus musculus [26] = species: Mus musculus; conditions: Swiss Albino, 2.5 mg/kg; remark: listed apart in the source
Mus musculus [27] = species: Mus musculus; conditions: Swiss Albino, 5 mg/kg; remark: listed apart in the source
Mus musculus [28] = species: Mus musculus; conditions: Swiss Albino, 5 mg/kg; remark: listed apart in the source
Mus musculus [29] = species: Mus musculus; conditions: Swiss Albino, 5 mg/kg; remark: listed apart in the source
Mus musculus [30] = species: Mus musculus; conditions: Swiss Albino, 2.5 mg/kg; remark: listed apart in the source
Mus musculus [31] = species: Mus musculus; conditions: Swiss Albino, 5 mg/kg; remark: listed apart in the source
Mus musculus [32] = species: Mus musculus; conditions: Swiss Albino, 2.5 mg/kg; remark: listed apart in the source
Mus musculus [33] = experiment: Effect on locomotor activity in Swiss Albino mouse assessed as number of crossings in 6 mins at 20 mg/kg administered 30 mins before the test; format: functional; in short: as §1
Mus musculus [34] = experiment: Effect on locomotor activity in Swiss Albino mouse assessed as number of crossings in 30 mins at 20 mg/kg administered 30 mins before the test; format: functional; in short: as §1
Mus musculus [35] = experiment: Antidepressant activity in Swiss Albino mouse assessed as immobility time during final 4 mins of 6 mins session at 10 mg/kg administered 30 mins before the test by forced-swimming test; format: functional; in short: as §4
Mus musculus [36] = experiment: Antidepressant activity in Swiss Albino mouse assessed as immobility time during final 4 mins of 6 mins session at 20 mg/kg administered 30 mins before the test by forced-swimming test; format: functional; in short: as §4
Mus musculus [37] = experiment: Effect on locomotor activity in Swiss Albino mouse assessed as number of crossings in 30 mins at 10 mg/kg administered 30 mins before the test; format: functional; in short: as §1

5-hydroxytryptamine receptor 7, sequence (P34969 whole entry): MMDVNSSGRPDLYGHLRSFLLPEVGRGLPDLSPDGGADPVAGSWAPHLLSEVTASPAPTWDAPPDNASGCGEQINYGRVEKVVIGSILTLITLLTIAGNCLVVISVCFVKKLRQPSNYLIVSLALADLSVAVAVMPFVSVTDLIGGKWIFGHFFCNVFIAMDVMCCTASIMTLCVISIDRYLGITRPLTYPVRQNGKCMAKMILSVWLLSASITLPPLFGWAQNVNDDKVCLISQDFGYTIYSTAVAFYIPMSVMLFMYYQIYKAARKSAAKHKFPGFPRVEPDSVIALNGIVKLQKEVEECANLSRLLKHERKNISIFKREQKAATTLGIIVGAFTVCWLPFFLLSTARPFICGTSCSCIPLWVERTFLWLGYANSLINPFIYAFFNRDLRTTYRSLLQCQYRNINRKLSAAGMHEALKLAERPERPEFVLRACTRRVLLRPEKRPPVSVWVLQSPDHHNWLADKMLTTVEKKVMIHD
D(2) dopamine receptor, sequence (P61169 whole entry): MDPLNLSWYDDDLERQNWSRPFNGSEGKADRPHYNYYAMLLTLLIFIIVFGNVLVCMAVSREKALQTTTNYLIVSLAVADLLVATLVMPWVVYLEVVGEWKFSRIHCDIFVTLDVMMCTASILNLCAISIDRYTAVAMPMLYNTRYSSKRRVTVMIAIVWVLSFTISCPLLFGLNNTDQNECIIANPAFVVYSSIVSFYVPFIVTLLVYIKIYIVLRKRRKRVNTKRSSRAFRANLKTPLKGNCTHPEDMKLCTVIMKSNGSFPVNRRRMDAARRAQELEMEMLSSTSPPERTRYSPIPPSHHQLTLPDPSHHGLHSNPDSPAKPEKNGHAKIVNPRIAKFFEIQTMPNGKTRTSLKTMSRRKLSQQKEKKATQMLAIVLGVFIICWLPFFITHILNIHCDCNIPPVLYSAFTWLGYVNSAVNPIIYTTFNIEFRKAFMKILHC

SMILES: CC1(C)CC(=O)N(C2CCC(N3CCN(c4cccc(C(F)(F)F)c4)CC3)CC2)C(=O)C1 (stereo not given)
Activity (Mus musculus [1]): 535.3 | Activity (Mus musculus [2]): 4.6 | Activity (Mus musculus [3]): 4.6 | Activity (Mus musculus [4]): 4.4 | Activity (Mus musculus [5]): 113.3 s | Ki [6]: 268 nM | Ki [7]: 221 nM | Activity (Mus musculus [8]): 150.4 s | Activity (Mus musculus [9]): 98.2 s | Activity (Mus musculus [10]): 212 | Activity (Mus musculus [11]): 630.1 | Activity (Mus musculus [12]): 211.7

Ki [19]: 2.6 nM | Ki (D(2) dopamine receptor): > 5 µM | Ki [6]: 85 nM | Ki [7]: 1200 nM
SMILES: O=C1CCCC(=O)N1C1CCC(N2CCN(c3cccc(C(F)(F)F)c3)CC2)CC1 (trans isomer)
Activity (Mus musculus [1]): 374.3 | Activity (Rattus norvegicus [13]): 1.3 | Activity (Rattus norvegicus [14]): 2.4 | Activity (Rattus norvegicus [15]): 3 | Activity (Rattus norvegicus [16]): 2.6 | Activity (Mus musculus [3]): 4.2 | Activity (Mus musculus [17]): 3.9 | Activity (Mus musculus [18]): 3.9 | Activity (Mus musculus [20]): 128.3 s | Activity (Mus musculus [21]): 70.1 s | Activity (Mus musculus [22]): 77.7 s | Activity (Mus musculus [10]): 208.2 | Activity (Mus musculus [11]): 537.7 | Activity (Mus musculus [12]): 121.6 | deltaT (Mus musculus [23]): -1.5 °C | deltaT (Mus musculus [24]): -0.5 °C | deltaT (Mus musculus [25]): -1.3 °C | deltaT (Mus musculus [26]): -0.3 °C | deltaT (Mus musculus [27]): -1.2 °C | deltaT (Mus musculus [28]): -1.2 °C | deltaT (Mus musculus [29]): -1.6 °C | deltaT (Mus musculus [30]): -0.7 °C | deltaT (Mus musculus [31]): -1.5 °C | deltaT (Mus musculus [32]): -0.5 °C

SMILES: CN(C)CCCN1c2ccccc2CCc2ccccc21 [IMIPRAMINE]
Activity (Mus musculus [33]): 314.9 | Activity (Mus musculus [34]): 625.3 | Activity (Mus musculus [35]): 149.1 s | Activity (Mus musculus [36]): 107.8 s | Activity (Mus musculus [37]): 876.8

From ChEMBL document CHEMBL1139831, “The influence of modifications in imide fragment structure on 5-HT(1A) and 5-HT(7) receptor affinity and in vivo pharmacological properties of some new 1-(m-trifluoromethylphenyl)piperazines” (Bioorg Med Chem, 2007)
